These results are taken from ChEMBL document CHEMBL1833790, “N-(2-{3-[3,5-bis(trifluoromethyl)phenyl]ureido}ethyl)-glycyrrhetinamide (6b): a novel anticancer glycyrrhetinic acid derivative that targets the proteasome and displays anti-kinase activity” (J Med Chem, 2011).

Active and inactive are the calls of the source. No cut-off for these calls is given here. Some results are limits rather than exact numbers.

One series deals with A549. The series is described as follows: Growth inhibition in apoptosis-resistant human A549 after 3 days by MTT assay. It is filed as functional. To be noted: A549, 72 h. The gist of the method: (§1)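 Cells grown in RPMI with 10% heat-inactivated FCS, 4 mM glutamine, gentamicin and penicillin–streptomycin. Drug exposure 3 days, growth read by MTT colorimetric assay. Nine concentrations from 0.01 to 100 μM in semilog steps, six replicates each; IC50 derived per cell line.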
A general note: Tetrazolium assays rely on reduction of a dye to a coloured formazan, in cell work by metabolically active cells.

Series [1] relates to U-373MG ATCC. The series is described as follows: Activation of caspase-like activity of 20S proteasome in human U373 cells at 3 uM after 2 days by bioluminescence assay. It is filed as cell-based. In short, it runs like this: (§2)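 Caspase-like site, substrate Z-nLPnLD-Glo. U373 cells were plated at 5000 cells/mL for 48 h, then treated two days. Cells were PBS-washed and permeabilised with 0.025% digitonin before Proteasome-Glo reagent was added. Luminescence was read after 10 min in the dark. Triplicates, normalised to a parallel MTT viability assay under identical conditions.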

Another series relates to B16-F10. The series is described as follows: Growth inhibition in mouse B16F10 after 3 days by MTT assay. The format is functional. To be noted: B16-F10, 72 h. The gist of the method:
as §1

The subject of the next series is MCF7. Briefly: Growth inhibition in apoptosis-sensitive human MCF7 after 3 days by MTT assay. The format is functional. To be noted: MCF7, 72 h. The gist of the method:
as §1

The subject of another series is Hs 683. The series is described as follows: Growth inhibition in apoptosis-sensitive human Hs683 after 3 days by MTT assay. It is filed as functional. To be noted: Hs 683, 72 h. The gist of the method:
as §1

A short description of series [2]: Growth inhibition in apoptosis-resistant human U373 after 3 days by MTT assay. It is filed as functional, U-373MG ATCC. To be noted: U373 MG, 72 h. The gist of the method:
as §1

Series [3] is described as follows: Chemical stability of the compound in MEM cell culture medium after 7 days by HPLC analysis. The format is physicochemical. To be noted: read-out: Stability. In short, it runs like this:
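Compound incubated in MEM culture medium at 37 °C for 7 days, then analysed by HPLC on RX-C8 (5 μm) column with MeOH–water 90:10 (0.1% TFA), diode-array detection. Expressed as % of incubated compound recovered.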

A further series relates to T98G. Briefly: Growth inhibition in apoptosis-resistant human T98G after 3 days by MTT assay. To be noted: 72 h. The format is functional. In short, it runs like this:
as §1

The test system of a further series is SK-MEL-28. The series is described as follows: Growth inhibition in apoptosis-resistant human SK-MEL-28 after 3 days by MTT assay. The format is functional. To be noted: SK-MEL-28, 72 h. In short, it runs like this:
as §1

The next series relates to PC-3. The series is described as follows: Growth inhibition in apoptosis-sensitive human PC3 after 3 days by MTT assay. To be noted: PC-3, 72 h. It is filed as functional. The gist of the method: as §1
Series [4] deals with T1, Peroxisome proliferator-activated receptor gamma (Homo sapiens) (UniProt P37231).
T1 sequence (whole entry): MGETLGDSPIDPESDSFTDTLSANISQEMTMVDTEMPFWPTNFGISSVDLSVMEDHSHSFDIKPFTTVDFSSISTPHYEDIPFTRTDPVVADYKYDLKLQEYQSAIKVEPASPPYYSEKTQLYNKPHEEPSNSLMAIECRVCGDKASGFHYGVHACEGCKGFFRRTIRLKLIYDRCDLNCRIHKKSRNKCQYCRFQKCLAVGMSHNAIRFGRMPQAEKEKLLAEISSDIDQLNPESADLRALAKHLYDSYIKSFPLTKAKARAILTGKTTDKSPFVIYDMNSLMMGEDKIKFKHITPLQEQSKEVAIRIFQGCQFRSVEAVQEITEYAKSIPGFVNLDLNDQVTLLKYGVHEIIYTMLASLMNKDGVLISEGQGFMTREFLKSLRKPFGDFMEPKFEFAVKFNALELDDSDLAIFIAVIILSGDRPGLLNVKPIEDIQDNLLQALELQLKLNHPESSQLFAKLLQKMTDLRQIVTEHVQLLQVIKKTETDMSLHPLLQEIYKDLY
Briefly: Inhibition of PPARgamma activity in human U373 cells at 3 uM after 6 hrs by spectrophotometric analysis relative to control. It is filed as cell-based. To be noted: U-373MG ATCC. In short, it runs like this:
(§3)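 Human U373 glioblastoma cells exposed to compound for 6 h, then detached with trypsin. Nuclear extracts prepared by hypotonic lysis with Nonidet P-40 and extraction buffer with protease inhibitor, clarified at 14 000 g, 4 °C. Extracts bound overnight at 4 °C in a PPAR-γ transcription factor ELISA kit, with primary antibody then HRP anti-rabbit. Absorbance read at 450 nm; triplicates, mean ± SD versus control.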

The subject of series [5] is U-373MG ATCC. Briefly: Activation of chymotrypsin-like activity of 20S proteasome in human U373 cells at 3 uM after 2 days by bioluminescence assay. It is filed as cell-based. In short, it runs like this:
(§4)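 Chymotrypsin-like site, substrate Suc-LLVY-Glo. U373 cells were seeded at 5000 cells/mL for 48 h and exposed two days. After a PBS wash and 0.025% digitonin permeabilisation, Proteasome-Glo reagent was added. Bioluminescence was read after 10 min dark incubation. Triplicates, normalised by a concurrent MTT viability assay run in identical conditions.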

Series [6] has as its system U-373MG ATCC. Briefly: Inhibition of trypsin-like activity of 20S proteasome in human U373 cells at 3 uM after 2 days by bioluminescence assay. It is filed as cell-based. The gist of the method: (§5)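 U373 GBM cells seeded at 5000 cells/mL and grown 48 h, then treated for two days. Cells washed in PBS and permeabilised with 0.025% digitonin. Proteasome-Glo reagent added with Suc-LLVY-Glo (chymotrypsin-like), Z-LRR-Glo (trypsin-like) or Z-nLPnLD-Glo (caspase-like) substrate. Luminescence read after 10 min in the dark and normalised to a parallel MTT viability assay; triplicates. MG-132 at 0.5 μM used as reference.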

In series [7] the test system is U-373MG ATCC. Briefly: Activation of caspase-like activity of 20S proteasome in human U373 cells at 50 uM after 2 days by bioluminescence assay. The format is cell-based. The gist of the method:
as §2

Series [8] concerns the target T1, Peroxisome proliferator-activated receptor gamma (Homo sapiens). Briefly: Inhibition of PPARgamma activity in human U373 cells at 50 uM after 6 hrs by spectrophotometric analysis relative to control. It is filed as cell-based. To be noted: U-373MG ATCC. The gist of the method:
as §3

For series [9], the system named is U-373MG ATCC. The series is described as follows: Inhibition of trypsin-like activity of 20S proteasome in human U373 cells at 50 uM after 2 days by bioluminescence assay. The format is cell-based. In short, it runs like this:
as §5

In series [10] the test system is U-373MG ATCC. Briefly: Activation of chymotrypsin-like activity of 20S proteasome in human U373 cells at 50 uM after 2 days by bioluminescence assay. It is filed as cell-based. In short, it runs like this:
as §4

In series [11] the test system is U-373MG ATCC. The series is described as follows: Inhibition of trypsin-like activity of 20S proteasome in human U373 cells at 60 uM after 2 days by bioluminescence assay. It is filed as cell-based. The gist of the method:
as §5

Series [12] has as its system U-373MG ATCC. Briefly: Activation of chymotrypsin-like activity of human proteasome in U373 at 60 uM after 2 days by bioluminescence assay. It is filed as cell-based. The gist of the method:
as §4

For series [13], the system named is U-373MG ATCC. The series is described as follows: Activation of caspase-like activity of 20S proteasome in human U373 cells at 60 uM after 2 days by bioluminescence assay. It is filed as cell-based. The gist of the method:
as §2

Series [14] deals with T1, Peroxisome proliferator-activated receptor gamma (Homo sapiens). The series is described as follows: Inhibition of PPARgamma activity in human U373 cells at 60 uM after 6 hrs by spectrophotometric analysis relative to control. The format is cell-based. To be noted: U-373MG ATCC. In short, it runs like this: as §3

As for `COc1cc(/C=C/C(C)=O)ccc1OC(=O)[C@@]1(C)CC[C@]2(C)CC[C@]3(C)C(=CC(=O)[C@@H]4[C@@]5(C)CC[C@H](O)C(C)(C)[C@@H]5CC[C@]43C)[C@@H]2C1`, the GI50 was 2 µM in the series on A549; 3 µM in the series with B16-F10; 3 µM in the series on MCF7; 3 µM in the series with Hs 683; 2 µM in [2]; 3 µM with T98G. Besides, the concentration for 50% growth inhibition (GI50) turned out to be 3 µM in the series on SK-MEL-28 and 2 µM in the series on PC-3. Also, the outcome in the series on U-373MG ATCC [1] and in the series on U-373MG ATCC [5] was Active. Besides, the remaining at 168 h in series [3] was 68%. Further, the inhibition entry (in series [4]; with U-373MG ATCC [6]) was “Active” each time.

As for `CC1(C)[C@@H](O)CC[C@]2(C)[C@H]3C(=O)C=C4[C@@H]5C[C@@](C)(C(=O)NCc6ccc(C(F)(F)F)cc6)CC[C@]5(C)CC[C@@]4(C)[C@]3(C)CC[C@@H]12`, the outcome in the series on U-373MG ATCC [7] and in the series on U-373MG ATCC [10] was Active. Moreover, the inhibition entry (in [8]; in the series with U-373MG ATCC [9]) was “Active” in each case. The GI50 with A549 was determined as 37 µM; with B16-F10, 39 µM; in the series on MCF7, 29 µM; in the series with Hs 683, 49 µM; in series [2] it was 44 µM; in the series on T98G it was 67 µM. For the same compound, the 50% growth inhibitory concentration (GI50) was 65 µM in the series with SK-MEL-28 and 35 µM with PC-3. Besides, the remaining at 168 h in [3] came to 95%.

In the case of `COc1ccc(CCNC(=O)[C@@]2(C)CC[C@]3(C)CC[C@]4(C)C(=CC(=O)[C@@H]5[C@@]6(C)CC[C@H](O)C(C)(C)[C@@H]6CC[C@]54C)[C@@H]3C2)cc1OC`, the inhibition result (in the series with U-373MG ATCC [11]; in [14]) was “Active” throughout. Besides, the concentration for 50% growth inhibition (GI50) came out at 52 µM in the series with A549; 37 µM with B16-F10; 34 µM with MCF7; 59 µM in the series on Hs 683; 43 µM in [2]; 91 µM in the series with T98G. Moreover, the values for the concentration for 50% growth inhibition (GI50) with SK-MEL-28 and in the series on PC-3 were over 100 µM and 34 µM, respectively. The remaining at 168 h in series [3] was 86%. In addition, the outcome in the series with U-373MG ATCC [12] and in the series with U-373MG ATCC [13] was Active.

Usually GI50 stands for the concentration giving 50% growth inhibition.
